Data set [1] in a line: Intrinsic clearance in human liver microsomes assessed per mg of protein at 1 uM by LC/MS analysis. It is filed as ADME. Conditions: read-out: CLH. The procedure, abridged:
(§1)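 Human or mouse liver microsomes, 0.4 mg/mL protein in 0.1 M phosphate pH 7.4, with 1 µM compound at 37°C. Reactions started with an NADPH-regenerating system (NADP, glucose-6-phosphate, G6P dehydrogenase) plus MgCl2. Quenched with ice-cold acetonitrile at time points from 0 to 60 min. Parent compound remaining in supernatant measured by LC-MS.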

The nature of data set [2]: Kinetic solubility of compound in HCl at pH 2 by nephelometry. Conditions: read-out: Kinetic_solubility. In kind it is physicochemical. The procedure, abridged:
(§2)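 DMSO stock serially diluted and spiked into pH 6.5 phosphate buffer or 0.01 M HCl (about pH 2.0), final 1% DMSO. Solubility range determined by nephelometry.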

A short description of data set [3]: Partition coefficient, log D of the compound at pH 7.4 by HPLC method. In kind it is physicochemical. To be noted: octanol/water. Put shortly:
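LogD estimated by gradient HPLC (Lombardo-derived method). C18-type Hydro-RP column with 50 mM ammonium acetate pH 7.4 and an acetonitrile gradient of 0–100% over 13.5 min. UV detection at 220/254 nm. Retention compared with nine standards of shake-flask-determined partition coefficients.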

Data set [4] in a line: Half life in mouse liver microsomes at 1 uM by LC/MS analysis. It is filed as ADME. The procedure, abridged:
as §1

The test system of another data set is HEK293. As to the kind of experiment: Cytotoxicity against HEK293 cells assessed as cell viability after 72 hrs by resazurin assay. Conditions: human, hek293, 72 h. In kind it is cell-based. The procedure, abridged:
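HEK293 cells in DMEM with 10% FCS, seeded at 2000 cells/well and left to adhere overnight. Compound dose response with top final 40 μM, 0.4% DMSO. Exposure 72 h at 37 °C, 5% CO2. Medium then replaced by 44 μM resazurin in serum-free DMEM for 4-6 h. Fluorescence read at ex/em 530/595 nm.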

Data set [5] is described as follows: Kinetic solubility of compound in phosphate buffer at pH 6.5 by nephelometry. In kind it is physicochemical. Conditions: read-out: Kinetic_solubility. Put shortly: as §2
The nature of data set [6]: Inhibition of recombinant Plasmodium falciparum M17 aminopeptidase using H-Leu-NHMec as substrate preincubated for 10 mins followed by addition of substrate by spectrofluorimetric analysis. The procedure, abridged:
(§3)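 E. coli-expressed enzymes, purified by Ni-NTA and size exclusion. Preincubation 10 min at 37°C with inhibitor: M1 in 100 mM Tris pH 8.0; M17 in 50 mM Tris pH 8.0, 2 mM CoCl2. Substrate H-Leu-NHMec kept below Km. Fluorescence ex 355/em 460 nm followed to steady-state velocity. Inhibitor range 500pM–500 μM. Ki from Dixon plots (1/V vs [I]).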

Data set [7] deals with Plasmodium falciparum. As to the kind of experiment: Antiparasitic activity against chloroquine/quinine/pyrimethamine/sulfadoxine/NITD609-resistant Plasmodium falciparum Dd2 clone 2 assessed as growth inhibition after 72 hrs by DAPI staining-based confocal image analysis. It is filed as functional, organism-based. To be noted: Dd2, 72 h. Put shortly: (§4)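 Sorbitol-synchronised ring-stage parasites in human O+ erythrocytes at 2% parasitaemia, 0.3% haematocrit, incubated 72 h at 37 °C (5% CO2) with three-step log serial dilutions from 20 μM top, 0.4% DMSO final. Staining with DAPI/saponin/Triton X/EDTA in PBS, confocal imaging, parasite count.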

Data set [8] is described as follows: Apparent half life in mouse plasma incubated for 6 hrs by UPLC/MC analysis. In kind it is ADME, cell-free. To be noted: read-out: t1/2(app). Put shortly:
(§5)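 Pooled plasma (human n=3 donors; mouse from multiple animals), thawed and spiked to nominal 500 ng/mL test compound, final 0.2% DMSO and 0.4% acetonitrile (v/v). Incubated at 37°C, 4 h human or 6 h mouse. Duplicate samples taken at time points and snap-frozen. Quantified by UPLC/MS against matched-plasma standards. Half-life obtained by exponential decay fit of % remaining.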

Data set [9] is described as follows: Half life in human liver microsomes at 1 uM by LC/MS analysis. It is filed as ADME. The procedure, abridged:
as §1

A short description of data set [10]: Inhibition of recombinant Plasmodium falciparum M1 aminopeptidase using H-Leu-NHMec as substrate preincubated for 10 mins followed by addition of substrate by spectrofluorimetric analysis. The procedure, abridged: as §3
For data set [11], the system named is Plasmodium falciparum. The data set is described as follows: Antiparasitic activity against Plasmodium falciparum Dd2 assessed as growth inhibition after 72 hrs by DAPI staining-based confocal image analysis. In kind it is functional, organism-based. Conditions: Dd2, 72 h. Put shortly: as §4
The subject of data set [12] is Plasmodium falciparum. As to the kind of experiment: Antiparasitic activity against Plasmodium falciparum 3D7 assessed as growth inhibition after 72 hrs by DAPI staining-based confocal image analysis. It is filed as functional, organism-based. Conditions: 3D7, 72 h. Put shortly:
as §4

Data set [13] in a line: Apparent half life in human plasma incubated for 4 hrs by UPLC/MC analysis. It is filed as ADME, cell-free. To be noted: read-out: t1/2(app). Put shortly: as §5
A short description of data set [14]: Intrinsic clearance in mouse liver microsomes assessed per mg of protein at 1 uM by LC/MS analysis. In kind it is ADME. To be noted: read-out: CLH. Put shortly:
as §1

Values after ≈ are worked out from the molar mass of the structure shown.

Experimental findings from ChEMBL document CHEMBL3763022, “Potent dual inhibitors of Plasmodium falciparum M1 and M17 aminopeptidases through optimization of S1 pocket interactions” (Eur J Med Chem, 2016) are described below.

`CC(C)(C)C(=O)NC(C(=O)NO)c1ccc(-c2cc(F)c(F)c(F)c2)cc1` (stereo not given): the microsomal CLint at 1 µM in data set [1] is 8 µL/min/mg; in data set [14], 25 µL/min/mg. For the same compound, the solubility kinetic in data set [2] and in data set [5] was 12.5 µg/mL (≈ 32.9 µM) in each case. The pH-dependent lipophilicity (logD) in data set [3] is 3. Moreover, the results for the half-life at 1 µM in data set [4] and in [9] were 1.15 h and 3.68 h, respectively. For the same compound, the Activity entry in the data set with HEK293 is “Non-toxic”. Besides, the figures for the Ki in data set [6] and in data set [10] were 60 nM and 78 nM, respectively. Also, the concentration for half-maximal inhibition (IC50) with Plasmodium falciparum [7] was found to be 107 nM; in the data set with Plasmodium falciparum [11] it was 189 nM; in the data set on Plasmodium falciparum [12] it was 126 nM. Besides, the results for the half-life in data set [8] and in data set [13] were more than 25 h and more than 17 h, respectively.
